Compound activity: PubChem BioAssay, several laboratories
An excerpt weighted towards active compounds, which were near 3.5% of everything screened.
Apaf-1 inh – inhibitors of human Apaf-1 apoptosome | O14727 | 0.71% of 330,000 active | AID 489030 | reconstituted apoptosome caspase-3 activity, DEVD-Rh110 fluorescence | inhibition, % at 20 µM; active = inhibition of at least 40% at 20 µM;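 also: plate controls were DMSO wells for no effect and DEVD-CHO caspase inhibitor wells for full effect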
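Assay system: Apoptosome proteins | Medium: pH 7.5 Hepes buffer with CHAPS, BSA, DTT | Also added: Cytochrome c and DEVD-Rh110 substrate | Times: 30 min plus 50 min, RT | Detection: Rhodamine 110 fluorescence at Ex 480/Em 540 nm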
PAFAH1B3 inh – PAFAH1B3 (human) inhibition; inhibition, % at 3.39 µM; recombinant PAFAH1B3, FP-rhodamine probe, fluorescence polarization; 0.28% of 340,000 active; Q15102;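 active = inhibition above the screen-wide average of all tested compounds plus 3 SD, cut at about 25% in these data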;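 also: 0% = enzyme with DMSO only and 100% = wells lacking PAFAH1B3 protein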
PREPL inh – inhibits the human prolyl oligopeptidase-like enzyme | recombinant PREPL, fluorescence polarization activity-based probe | AID 2751 | inhibition, % at 5.96 µM | 0.68% of 320,000 active; in the data active = inhibition above about 43%;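 also: 0% = enzyme with DMSO and 100% = wells lacking enzyme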
Target sequence (Q4J6C6 whole entry, looked up): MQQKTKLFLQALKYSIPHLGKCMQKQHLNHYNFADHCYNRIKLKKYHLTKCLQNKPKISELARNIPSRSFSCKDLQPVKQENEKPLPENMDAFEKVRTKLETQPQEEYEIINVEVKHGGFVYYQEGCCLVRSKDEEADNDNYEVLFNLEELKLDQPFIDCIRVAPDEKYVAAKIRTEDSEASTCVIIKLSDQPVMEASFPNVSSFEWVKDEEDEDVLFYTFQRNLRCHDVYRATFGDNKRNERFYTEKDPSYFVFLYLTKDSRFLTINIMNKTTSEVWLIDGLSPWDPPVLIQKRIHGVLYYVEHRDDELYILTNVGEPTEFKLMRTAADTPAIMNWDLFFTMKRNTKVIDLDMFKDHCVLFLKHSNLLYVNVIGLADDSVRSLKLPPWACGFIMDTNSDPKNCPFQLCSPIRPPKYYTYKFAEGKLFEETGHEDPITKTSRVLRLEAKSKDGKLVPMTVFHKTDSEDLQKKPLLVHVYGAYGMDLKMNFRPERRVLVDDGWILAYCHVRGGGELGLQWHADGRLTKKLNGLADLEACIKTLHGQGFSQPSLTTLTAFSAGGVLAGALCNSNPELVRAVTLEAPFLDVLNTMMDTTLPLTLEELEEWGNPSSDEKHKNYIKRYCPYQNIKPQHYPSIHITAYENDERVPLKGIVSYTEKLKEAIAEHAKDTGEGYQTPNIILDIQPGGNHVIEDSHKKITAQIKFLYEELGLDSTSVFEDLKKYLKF
pPAFAH inh – pPAFAH (human) enzyme inhibition; Q13093; recombinant pPAFAH, FP-rhodamine probe fluorescence polarization; inhibition, % at 3.39 µM; 1.5% of 330,000 active; AID 463082;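 active = inhibition above the mean inhibition across the screen plus 3 SD, cut at about 25% in these data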;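 also: inhibitors block binding of the rhodamine activity-based probe so polarization drops; 0% = enzyme with DMSO and 100% = wells lacking pPAFAH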
PAFAH2 inh – inhibitors of human PAFAH2; AID 492956; inhibition, % at 3.39 µM; 0.99% of 340,000 active; Q99487; recombinant PAFAH2, FP-rhodamine activity probe, fluorescence polarization;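 active = inhibition above the mean over all tested compounds plus 3 SD, cut at about 30% in these data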;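 also: inhibitors block probe labeling of enzyme so polarization drops; 0% = enzyme with DMSO and 100% = wells lacking PAFAH2 protein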
PAFAH1B2 FP inh – PAFAH1B2 (human) inhibition; P68402; recombinant PAFAH1B2, FP-rhodamine activity probe, fluorescence polarization; inhibition, % at 3.39 µM; 1.2% of 340,000 active;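 active = inhibition above the mean of all tested compounds plus 3 SD, cut at about 24% in these data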;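 also: 0% = enzyme with DMSO and 100% = wells lacking PAFAH1B2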
Apaf-1 inh conf2 – confirmation of Apaf-1 inhibitors | shares compounds with Apaf-1 inh | reconstituted apoptosome, caspase-3 DEVD-Rh110 fluorescence | inhibition, % at 20 µM | 25% of 1,800 active | AID 504614;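 active = mean inhibition of at least 40% at 20 µM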;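 also: plate controls were DMSO wells for no effect and DEVD-CHO caspase inhibitor control wells for full effect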
Rh110 quench – interferes with Rh110 fluorescence, flagging false Apaf-1 inhibitors; shares compounds with Apaf-1 inh; Rh110 fluorescence interference, quenched caspase reaction; activation (fluorescence interference), % at 20 µM; 1,800 tested, under 10 active;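 active = signal rise of 40% or more at 20 µM, treated as a fluorescence artifact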
Fluor interf inh – counter-screen for Apaf-1 inhibitors: fluorescence interference, dose response; shares compounds with Apaf-1 inh; fluorescence interference counterscreen, Apaf-1 assay format; IC50, µM; 460 tested, under 10 active; AID 588538; call rule not given here
The depositor's hits bear a star; x = no result given.

SMILES | Apaf-1 inh | PAFAH1B3 inh | PREPL inh | pPAFAH inh | PAFAH2 inh | PAFAH1B2 FP inh | Apaf-1 inh conf2 | Rh110 quench | others
Fc1cccc2sc(Nc3nc4c(F)cccc4s3)nc12 | 7 | 5 | 12 | 11 | -8 | 2 | x | x
CCOc1cc(CNc2ccc(N3CCCCC3)cc2)cc(Br)c1OCC(=O)NC(C)(C)C | 44* | 8 | 13 | 2 | 1 | 7 | 12 | -2
Cc1nnc(N=c2ssnc2Cl)o1 | 50* | 16 | -4 | -2 | -2 | -2 | 57* | 5 | Fluor interf inh=>100
COc1ccc(N2CC(C(=O)Nc3nc4ccc(F)cc4s3)CC2=O)c(OC)c1 (centres undefined) | 3 | 15 | 31 | 6 | 3 | 7 | x | x
CCOC(=O)Cc1c(Sc2ccccc2)c2ccccc2n1C | 12 | 10 | 1 | 8 | 3 | 3 | x | x
Oc1ccc(-c2nc3ccccc3s2)c(O)c1 | 0 | 9 | -34 | 6 | -3 | 4 | x | x
Cc1ccc(CNC(=O)CNS(=O)(=O)c2ccc(Br)s2)cc1 | 6 | 6 | -15 | 7 | -3 | 18 | x | x
CC(Oc1cccc(Cl)c1)C(=O)Nc1cc(S(=O)(=O)N2CCOCC2)ccc1N1CCCCC1 (centres undefined) | 48* | 3 | 12 | 6 | -1 | 1 | 43* | 3 | Fluor interf inh=>100
Cc1oc2c(c1C(=O)O)C(=O)c1ccccc1C2=O | 79* | 20 | 2 | 0 | 4 | 6 | 69* | -1 | Fluor interf inh=>100
Cc1ccc(OCc2nnc(NC(=O)c3ccco3)s2)c(C)c1 | -23 | -4 | -6 | 9 | 11 | 7 | x | x
CC1CCCN(Cc2csc(N)n2)C1 (centres undefined) | -13 | 5 | -1 | 1 | -2 | 4 | x | x
CCOC(=O)N1CCN(S(=O)(=O)c2ccc(C(=O)N(CCCN(C)C)c3nc4ccc(CC)cc4s3)cc2)CC1 | 55* | -4 | 17 | 4 | -3 | 2 | 7 | 3
CCCN(CC(=O)Nc1ccccc1C)C(=O)CCCOc1ccc(Br)cc1 | 53* | 10 | 31 | 12 | -2 | 20 | 43* | 9 | Fluor interf inh=>100
C[C@@H](CSc1ccc(Br)cc1)CN1CC[C@H](NC(=O)OCc2ccccc2)CCC1=O | 40* | -7 | 18 | 8 | 6 | 23 | 16 | 0
COc1ccc(CNc2ccc3cn[nH]c3c2)c(OC)c1OC | 46* | 17 | 10 | 2 | 1 | 3 | 39 | -2
Cc1cc2nc3ccc(N(C)C)cc3nc2cc1N | 90* | 32* | 23 | 32* | 46* | 31* | 63* | 5 | Fluor interf inh=>100
CCN1CCN(c2cc(C)c3cc(NC(=O)c4ccc(OC)c(OC)c4)ccc3n2)CC1 | 20 | 3 | 19 | 5 | 1 | 7 | x | x
CCC(=O)Nc1c(S(=O)(=O)c2ccccc2)c2nc3ccccc3nc2n1C(C)c1ccccc1 (centres undefined) | 35 | -1 | 8 | 9 | 16 | 1 | x | x
NC[C@@H]1O[C@H](C23CC4CC(CC(C4)C2)C3)Cc2c1ccc(O)c2O | 42* | 11 | 16 | 14 | 1 | 3 | 3 | 6
COc1ccc2c(c1)c(/C=N/Nc1nc3ccccc3[nH]1)c(C)n2C | 43* | 12 | 42 | 18 | 12 | 12 | 20 | 15
CCOC(=O)c1[nH]c(=O)c2ccccc2c1O | 75* | 2 | 3 | 2 | 2 | 6 | 26 | 4
Cc1ccc(S(=O)(=O)Nc2ccccc2F)cc1C(=O)N1CCCC1 | -2 | 7 | -2 | 6 | 1 | 2 | x | x
CC1(C)OC(C)(C)/C(=C/Nc2ccc(O)cc2)C1=O | 48* | 17 | 14 | 21 | 17 | 2 | 14 | -3
CN(CCC#N)C(=O)CC1(Cc2ccccc2)CCOC(C)(C)C1 (centres undefined) | -4 | 1 | -11 | 5 | -4 | 3 | x | x
COc1ccc(N2C(=O)NC3CC2(C)Oc2ccc(Cl)cc23)cc1OC (centres undefined) | 1 | 9 | 13 | 6 | 6 | 0 | x | x
SMILES | Apaf-1 inh | PAFAH1B3 inh | PREPL inh | pPAFAH inh | PAFAH2 inh | PAFAH1B2 FP inh | Apaf-1 inh conf2 | Rh110 quench | others
N#CC1(NC(=O)CSc2nncn2-c2ccccc2F)CCCC1 | -10 | 6 | 10 | -2 | 6 | 7 | x | x
O=C(CCC(=O)OCC(=O)c1ccc(C(F)(F)F)cc1)OCC(=O)c1ccc(C(F)(F)F)cc1 | -17 | x | 4 | 1 | x | x | x | x
COc1ccc(C(=O)c2ccccc2CN2C(=O)c3ccccc3C2=O)cc1 | x | 7 | x | x | 3 | 5 | x | x
O=C(NN1C(=O)c2cc(Br)ccc2NC1c1ccccc1Cl)c1ccncc1 (centres undefined) | -13 | 4 | -2 | 1 | 8 | -1 | x | x
N#CCCn1[nH]c(-c2ccccc2)cc1=O | 72* | -3 | 1 | 6 | -1 | 2 | 15 | 4
COc1cccc(=O)c2c(C)oc(C)c12 | 10 | 5 | 10 | -3 | 7 | -2 | x | x
c1ccc(C[C@H]2CN=C(Nc3ccccc3)N2CCCC2CCCCC2)cc1 | 47* | 10 | 3 | 0 | -7 | 3 | 1 | 3
COc1ccccc1-c1sc2ccccc2c1-c1ccc(OCCN2CCCCC2)cc1 | 62* | 2 | x | 6 | 0 | 2 | 10 | 10
CC(C)N1CCN(c2ccc(OCC3COC(Cn4cncn4)(c4ccc(Cl)cc4Cl)O3)cc2)CC1 (centres undefined) | x | 1 | x | x | 4 | 6 | x | x
O=C1CC(c2ccccc2)(c2ccccc2)c2ccccc21 | x | -1 | x | x | 4 | 1 | x | x
O=C1C(=O)c2ccc(-c3ccccc3)cc2-c2ccccc21 | 98* | 58* | 13 | 19 | 51* | 9 | 100* | 8 | Fluor interf inh=>100
NC1=NC[C@H](CC2CCCCC2)N1CCc1cc(C(F)(F)F)cc(C(F)(F)F)c1 | 74* | 1 | 17 | 1 | -3 | -5 | 50* | 27 | Fluor interf inh=>100
